# According to ChEMBL document CHEMBL1817592, “Triazoles as γ-secretase modulators” (Bioorg Med Chem Lett, 2011):
# What was measured:
# Assay type in all cases: ADME, organism-based
# [1] = Plasma clearance in Sprague-Dawley rat at 1 mg/kg, iv and 2 mg/kg, po
# Outline: (§1)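 SD rat pharmacokinetics: 1 mg/kg iv and 2 mg/kg po. Plasma clearance and Vd were determined. Half-life came from the iv arm.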
# [2] = Volume of distribution at steady state in Sprague-Dawley rat at 1 mg/kg, iv and 2 mg/kg, po; details: in vivo, read-out: Vdss; outline: as §1
# [3] = Half life in Sprague-Dawley rat at 1 mg/kg, iv; design: dose 1 mg/kg, route intravenous; details: in vivo; outline: as §1
# [4] = Oral bioavailability in Sprague-Dawley rat at 2 mg/kg; details: in vivo; outline: as §1
# Rattus norvegicus = test: Dose normalized AUC (0 to 24 hrs) in Sprague-Dawley rat at 2 mg/kg, po; design: dose 2 mg/kg, route oral; details: in vivo
# Outline: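 Sprague–Dawley rats dosed orally at 2 mg/kg, alongside a separate 1 mg/kg iv arm. Plasma exposure was followed over 0–24 h after the oral dose. AUC was normalized to dose and expressed as μM h kg/mg.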
# [5] = Plasma concentration in Sprague-Dawley rat at 100 mg/kg, po after 6 hrs; design: dose 100 mg/kg, route oral
# Outline: (§2)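 SD rats given a single 100 mg/kg oral dose, n=5. Plasma and whole brain were taken 6 h later. Drug concentrations were measured in both, the brain-to-plasma ratio was derived from them, and whole-brain Aβ42 was reported as percent change.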
# [6] = Drug level in Sprague-Dawley rat brain at 100 mg/kg, po after 6 hrs; design: dose 100 mg/kg, route oral; details: read-out: Drug uptake; outline: as §2
# [7] = Ratio of drug level in brain to plasma in Sprague-Dawley rat at 100 mg/kg, po after 6 hrs; design: dose 100 mg/kg, route oral; details: read-out: BPR; outline: as §2
# [8] = Plasma concentration in Sprague-Dawley rat at 60 mg/kg, po after 6 hrs; design: dose 60 mg/kg, route oral
# Outline: (§3)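 Single 60 mg/kg oral dose in SD rats. Plasma and brain drug exposure and central Aβ42 were assessed 6 h post-dose.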
# [9] = Drug level in Sprague-Dawley rat brain at 60 mg/kg, po after 6 hrs; design: dose 60 mg/kg, route oral; details: read-out: Drug uptake; outline: as §3
clearance [1] [mL/min/kg],Vd [2] [L/kg],half-life [3] [h],bioavailability [4] [%],AUC/dose (Rattus norvegicus) [µM·kg·h/mg],concentration at 6 h [5] [µM],concentration at 6 h [6] [µM],Kp at 6 h [7],concentration at 6 h [8] [µM],concentration at 6 h [9] [µM],SMILES
24,7.1,7.7,41,1.4,47,56,1.2,,,COc1cc(-c2cn(Cc3ccc(C(C)(C)C)cc3)nn2)ccc1-n1cnc(C)c1
13.7,2.8,5.4,49,2.6,,,,40,9.4,COc1cc(-c2cn(Cc3ccc(-c4nc5ccccc5o4)cc3)nn2)ccc1-n1cnc(C)c1
